Results as given in ChEMBL document CHEMBL2375274, “Exploration of the structure-activity relationship of a novel tetracyclic class of TSPO ligands-potential novel positron emitting tomography imaging agents” (Bioorg Med Chem Lett, 2013).
pKi: −log10 of the molar value.

Tests used:
Translocator protein = Translocator protein (Rattus norvegicus, UniProt P16257); test: Displacement of [3H]PK11195 from PBR receptor in Wistar rat heart homogenates; assay type: tissue-based
Summary of the method: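 Competition binding against [³H]PK11195 in homogenised rat heart tissue.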

Striatum = test: Ratio of drug uptake in Wistar rat striatum after 2 mins to Wistar rat striatum after 30 mins; assay type: ADME, tissue-based; conditions: in vivo
Summary of the method: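 Biodistribution of ¹⁸F-compounds in naïve Wistar rats (n = 3). Regional brain uptake was measured as % id/g at 2 and 30 min post-injection. Ratios were taken between regions, olfactory bulb:striatum at 30 min, and between times, 2:30 min.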

[1] = Octanol-water partition coefficient, log P of the compound by reversed phase liquid chromatography; assay type: physicochemical
[2] = Ratio of drug uptake in Wistar rat brain to Wistar rat striatum after 30 mins; conditions: in vivo, 0.5 h
[3] = Metabolic stability in Wistar rat brain assessed as remaining parent compound after 30 mins by HPLC analysis; assay type: ADME, tissue-based; conditions: read-out: Stability
Summary of the method: (§1)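 ¹⁸F-labelled compounds given to naïve Wistar rats (n = 1). Brain extracts were taken at 10, 30 and 60 min post-injection and analysed by HPLC. The read-out is % parent.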

[4] = Metabolic stability in Wistar rat brain assessed as remaining parent compound after 60 mins by HPLC analysis; assay type: ADME, tissue-based; conditions: read-out: Stability; summary of the method: as §1
[5] = Metabolic stability in Wistar rat brain assessed as remaining parent compound after 10 mins by HPLC analysis; assay type: ADME, tissue-based; conditions: read-out: Stability; summary of the method: as §1
[6] = Metabolic stability in Wistar rat plasma after 15 mins by HPLC analysis; assay type: ADME, cell-free; conditions: read-out: Stability
Summary of the method: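 Radiolabelled compound was incubated in plasma at 37 °C for 15 min. Chiral HPLC analysis then gave the percentage of the active enantiomer that remained.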

Translocator protein, sequence (P16257 whole entry, looked up): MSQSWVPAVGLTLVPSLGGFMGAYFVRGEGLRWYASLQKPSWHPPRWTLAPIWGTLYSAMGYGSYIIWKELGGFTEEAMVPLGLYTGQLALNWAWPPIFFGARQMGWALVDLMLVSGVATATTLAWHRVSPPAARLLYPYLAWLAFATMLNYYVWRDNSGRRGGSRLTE

Structure (SMILES) | pKi (Translocator protein) | Ratio (Striatum) | logP [1] | Ratio [2] | also measured
CCN(CC)C(=O)C1Sc2ccccc2-c2c1c1cccc(OC)c1n2CCF (racemic) | 9.03 | 5 | 3.85 | 2 | 
CCN(CC)C(=O)C1Sc2ccccc2-c2c1c1c(OC)cccc1n2CCF (racemic) | 8.96 | 2 |  | 2.42 | 
CCOc1ccc2c(c1)c1c(n2CCF)-c2ccccc2SC1C(=O)N(CC)CC (racemic) | 9.28 | 2.89 | 3.88 | 2.67 | 
CCN(CC)C(=O)C1(C)Sc2ccccc2-c2c1c1ccccc1n2CCF (single isomer, unassigned; form 1) | 7.52 |  |  |  | 
CCN(CC)C(=O)C1Sc2ccc(O)cc2-c2c1c1ccccc1n2CCF (racemic) | 9.26 | 0.75 |  | 1.25 | 
CCN(CC)C(=O)C1Sc2ccccc2-c2c1c1cc(OC)ccc1n2CCF (racemic) |  | 1.73 | 3.77 |  | remaining at 0.5 h [3]: 97%; remaining at 1 h [4]: 96%; remaining at 10 min [5]: 98%
CCN(CC)C(=O)C1c2ccccc2-c2[nH]c3ccccc3c21 (racemic) | 9.10 | 5.8 |  | 1 | 
CCN(CC)C(=O)C1Sc2cc(N(CCF)C(C)=O)ccc2-c2c1c1ccccc1n2CCF (racemic) | 8.87 |  | 3.13 |  | 
CCN(CC)C(=O)C1Sc2ccccc2-c2[nH]c3ccc(NC(C)=O)cc3c21 (racemic) | 7.23 |  |  |  | 
CCN(CC)C(=O)C1Sc2ccccc2-c2c1c1ccccc1n2Cc1cn(CCF)nn1 (racemic) | 7.20 |  |  |  | 
CCN(CC)C(=O)C1Sc2ccccc2-c2c1c1ccc(OC)cc1n2CCF (racemic) | 9.40 | 4.75 | 3.82 | 3.5 | remaining at 0.5 h [3]: 98%; remaining at 1 h [4]: 98%; remaining at 10 min [5]: 99%
CCN(CC)C(=O)C1Sc2ccccc2-c2c1c1cc(C#N)ccc1n2CCF (racemic) | 9.72 | 2.23 | 3.6 | 1.93 | 
CCN(CC)C(=O)C1Sc2ccccc2-c2c1c1ccccc1n2CCF (single isomer, unassigned; form 2) | 9.66 |  |  |  | remaining at 0.25 h [6]: 83%
CCN(CC)C(=O)C1Sc2ccccc2-c2c1c1ccccc1n2CCCF (racemic) | 9.44 |  |  |  | 
CCN(CC)C(=O)C1(C)Sc2ccccc2-c2c1c1ccccc1n2CCF (single isomer, unassigned; form 2) | 7.77 |  |  |  | 
CCN(CC)C(=O)C1Sc2ccccc2-c2c1c1ccccc1n2CCF (single isomer, unassigned; form 1) | 8.28 |  |  |  | 
CCN(CC)C(=O)C1Sc2ccccc2-c2c1c1cc(O)ccc1n2CCF (racemic) | 7.72 | 1.33 | 3.19 | 1 | 
CCN(CC)C(=O)C1Sc2ccccc2-c2c1c1ccccc1n2CCF (racemic) |  | 2.16 | 3.76 | 1.42 | remaining at 0.5 h [3]: 95%; remaining at 10 min [5]: 99%
CCN(CC)C(=O)C1Sc2ccc(OC)cc2-c2c1c1ccccc1n2CCF (racemic) | 9.52 | 1.42 | 3.65 | 1.37 | 
CCN(CC)C(=O)C1Sc2cccc(OC)c2-c2c1c1ccccc1n2CCF (racemic) | 8.97 | 3 | 3.67 | 1.78 | 
[3H]C([3H])([3H])N(C(=O)c1cc2ccccc2c(-c2ccccc2Cl)n1)C(C)CC (stereo not drawn) |  |  |  |  | remaining at 0.5 h [3]: 100%; remaining at 1 h [4]: 100%; remaining at 10 min [5]: 100%
CCN(CC)C(=O)C1(C)c2c(n(CCF)c3ccccc23)-c2ccccc2S1(=O)=O (racemic) | 6.39 |  | 3.1 |  | 
CCN(CC)C(=O)C1Sc2ccccc2-c2c1c1cc(OC)ccc1n2CCF (single isomer, unassigned; form 1) | 8.93 |  |  |  | 

Structure (SMILES) | pKi (Translocator protein) | Ratio (Striatum) | logP [1] | Ratio [2] | also measured
CCN(CC)C(=O)C1Sc2c(OC)cccc2-c2c1c1ccccc1n2CCF (racemic) | 9.48 | 1.07 | 3.67 | 1.53 | 
CCN(CC)C(=O)C1Sc2cc(O)ccc2-c2c1c1ccccc1n2CCF (racemic) | 9.48 | 1.11 | 2.7 | 1.44 | 
CCN(CC)C(=O)C1Sc2ccccc2-c2c1c1ccc(OC)nc1n2CCF (racemic) | 8.07 | 4.67 | 3.87 | 2.11 | 
CCN(CC)C(=O)C1Sc2ccccc2-c2c1c1ccccc1n2CCCCF (racemic) | 9.28 |  |  |  | 
CCN(CC)C(=O)C1c2c(n(CCF)c3ccccc23)-c2ccccc2S1(=O)=O (racemic) | 8.06 | 1.75 | 3 | 2.13 | 
CCN(CC)C(=O)C1Sc2ccccc2-c2c1c1cc(F)ccc1n2CCF (racemic) | 9.31 | 1.6 | 3.85 | 1.16 | 
CCN(CCF)C(=O)c1sc2ccccc2c2nc3ccccc3c1-2 | 6.53 |  |  |  | 
CCN(CC)C(=O)C1Sc2c(F)cccc2-c2c1c1ccccc1n2CCF (racemic) |  |  | 3.79 |  | 
CCN(CC)C(=O)C1Sc2ccccc2-c2c1c1cccnc1n2CCF (racemic) | 8.41 |  | 3.12 |  | 
CCN(CC)C(=O)C1Sc2ccccc2-c2c1c1cc(Br)ccc1n2CCF (racemic) | 9.33 | 1.53 | 4.23 | 1.35 | 
CCN(CC)C(=O)C1Sc2ccccc2-c2c1c1cc(OC(F)(F)F)ccc1n2CCF (racemic) | 9.59 | 1.29 | 4.03 | 1.46 | 
CCN(CC)C(=O)C1Sc2cc(F)ccc2-c2c1c1ccccc1n2CCF (racemic) |  |  | 3.87 |  | 
CCN(CC)C(=O)C1Sc2ccccc2-c2c1c1cc(C)ccc1n2CCF (racemic) | 9.47 | 2 | 3.96 | 1.73 | 
CCN(CC)C(=O)C1Sc2cc(NC(C)=O)ccc2-c2c1c1ccccc1n2CCF (racemic) | 9.41 |  | 3.15 |  | 
CCN(CC)C(=O)C1Sc2ccccc2-c2[nH]c3ccccc3c21 (racemic) | 9.12 |  |  |  | 
CCN(CC)C(=O)C1Sc2ccc(F)cc2-c2c1c1ccccc1n2CCF (racemic) | 9.41 | 2.11 | 3.84 | 1.37 | 
CCN(CC)C(=O)C1(C)Sc2ccccc2-c2c1c1ccccc1n2CCF (racemic) | 7.88 | 2.75 | 4 | 0.88 | 
CCN(CC)C(=O)C1Sc2ccccc2-c2c1c1cc(OC)ccc1n2CCF (single isomer, unassigned; form 2) | 9.54 |  |  |  | 
CCN(CC)C(=O)C1Cc2ccccc2-c2c1c1ccccc1n2CCF (racemic) | 8.95 |  | 3.69 |  | 
CCN(CC)C(=O)C1Sc2cc(OC)ccc2-c2c1c1ccccc1n2CCF (racemic) | 9.52 | 1.17 | 3.91 | 1.4 | 
CCN(CC)C(=O)C1Sc2cc(OCCF)ccc2-c2c1c1ccccc1n2C (racemic) | 9.46 |  |  |  | 
CCN(CC)C(=O)CC1c2cc(OC)ccc2-c2c1c1ccccc1n2CCF (racemic) | 6.81 |  |  |  | 
CCN(CC)C(=O)C1Sc2ccccc2-c2c1c1cc(Cl)ccc1n2CCF (racemic) | 9.64 | 1.29 | 4.17 | 1.57 | 
